Laboratory results: article PMC4076036 (Journal of Natural Products, 2014)

Columns and labels:
tyrosinase [1] = target: T1, tyrosinase (Mus musculus, UniProt P11344); test: Tyrosinase activity in treated melan-a cells; type: cell-based; details: 60 μM, 3 days, 20 nM TPA; TPA alone 100%
T1 sequence (P11344 19-533): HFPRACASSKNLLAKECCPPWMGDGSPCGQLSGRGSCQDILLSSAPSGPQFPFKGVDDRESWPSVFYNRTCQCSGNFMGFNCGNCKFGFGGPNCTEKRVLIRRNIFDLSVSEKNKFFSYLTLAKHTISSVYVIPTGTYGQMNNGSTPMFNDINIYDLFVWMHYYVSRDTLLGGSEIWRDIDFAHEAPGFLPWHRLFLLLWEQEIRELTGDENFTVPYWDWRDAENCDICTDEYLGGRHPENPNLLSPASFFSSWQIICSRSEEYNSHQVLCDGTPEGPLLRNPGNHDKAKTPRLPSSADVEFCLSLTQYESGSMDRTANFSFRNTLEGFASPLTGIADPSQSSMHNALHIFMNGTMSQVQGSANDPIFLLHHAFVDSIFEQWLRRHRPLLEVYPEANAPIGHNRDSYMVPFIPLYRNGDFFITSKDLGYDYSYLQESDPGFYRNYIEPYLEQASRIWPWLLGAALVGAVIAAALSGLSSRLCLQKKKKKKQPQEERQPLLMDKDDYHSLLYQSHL

tyrosinase/TRP-1 complex = test: Co-immunoprecipitation with antibody against TRP-1; type: cell-based, mouse; details: 3 days, forskolin-supplemented medium
melan-a melanocytes [2] = test: Confocal immunofluorescence microscopy of tyrosinase localization; type: cell-based, mouse
melan-a tyrosinase = target: T2, melan-a tyrosinase (Mus musculus, UniProt P11344); type: biochemical; details: for type of tyrosinase inhibition: Lineweaver–Burk plot, L-DOPA
T2 sequence (P11344 19-533): T1 sequence (P11344 19-533)

MITF, tyrosinase, TRP-1 = type: cell-based, mouse; details: 1 day, forskolin-supplemented medium
In short: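 Melan-a cells were co-treated with 1 μM forskolin, with or without the test compound, for 1 day. Proteins were extracted in PhosphoSafe buffer, run on 10% SDS-PAGE, semidry-transferred to PVDF and blocked in 3% BSA. Blots were probed for tyrosinase, TRP-1, TRP-2, MITF and β-actin, then HRP secondary antibodies (1 h, room temperature). Detection was by ECL, with stripping before reprobing.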

tyrosinase [3] = test: Glycosylation analysis of tyrosinase; type: cell-based, mouse; details: forskolin-supplemented medium, Endo H digestion
melan-a melanocytes [4] = test: Sulforhodamine B cytotoxicity assay; type: cell-based, mouse; details: 3 days, with or without forskolin
In short: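 Melan-a cells in RPMI-1640 with 5% FBS and antibiotics were seeded at 20 000 cells/0.1 mL/well. They were exposed to the test compound for 72 h in medium with 20 nM TPA, 1 μM forskolin, or vehicle alone. Viability was read by the sulforhodamine B colorimetric assay. Values are mean ± SD of triplicate experiments.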

| Compound | tyrosinase activity (tyrosinase [1]) [%] | tyrosinase co-immunoprecipitated with TRP-1 (tyrosinase/TRP-1 complex) | tyrosinase localization (calnexin/ER, Lamp-1/lysosome) (melan-a melanocytes [2]; 60 μM, 3 days) | type of tyrosinase inhibition (melan-a tyrosinase) | reversibility of binding to tyrosinase (melan-a tyrosinase; tyrosinase mixed with compound 24 h prior to kinetic analysis) | TRP-1 expression (MITF, tyrosinase, TRP-1) | expression of MITF (MITF, tyrosinase, TRP-1) | expression of tyrosinase (MITF, tyrosinase, TRP-1) | immature Endo H-sensitive form of tyrosinase (tyrosinase [3]) | cytotoxic effect (melan-a melanocytes [4]) | colocalization of calnexin and tyrosinase (melan-a melanocytes [2]; 85 μM, 1 day, positive control) | Vmax (melan-a tyrosinase) | colocalization of tyrosinase and Lamp-1 (melan-a melanocytes [2]; 15 μM, 4 days) |
| --- | --- | --- | --- | --- | --- | --- | --- | --- | --- | --- | --- | --- | --- |
| OC[C@H]1O[C@@H](Oc2c(O)cc(O)cc2/C=C/c2ccc(O)cc2)[C@H](O)[C@@H](O)[C@@H]1O [Compound 1, 2,3,5,4′-Tetrahydroxystilbene-2-O-β-D-glucopyranoside] | 65 | reduction of immunoprecipitated tyrosinase | no aberrant tyrosinase is trapped in the ER and lysosome | noncompetitive | likely reversible | not prominent | suppressed | suppressed | No immature Endo H-sensitive form of tyrosinase was present | did not exert any cytotoxic effect |  |  |  |
| Oc1ccc(/C=C/c2cc(O)cc(O)c2)cc1 [resveratrol, reference compound] |  |  |  | noncompetitive |  |  |  |  |  |  | clearly colocalize to the ER | 2.5 × 10^–4 ΔA490/s |  |
| CC(=O)[C@H]1CC[C@H]2[C@@H]3CCC4=CC(=O)CC[C@]4(C)[C@H]3CC[C@]12C [progesterone] |  |  |  |  |  |  |  |  |  |  |  |  | Colocalization of both tyrosinase and Lamp-1 were also observed |
